# Assays:
# D283 Med = experiment: Anticancer activity against human D283 Med cells assessed as cell growth inhibition measured after 72 hrs by DAPI staining based analysis; type: functional
# How it was run: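 Cells seeded, DAPI-stained DNA content of fixed cells read by imaging 24 h after seeding (T0), and again after a further 72 h exposure to a range of drug concentrations (T72). T72 values were normalized to T0. Curve fits gave the concentration producing 50% growth inhibition relative to T0 and Ymax (GI50).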
# SK-OV-3 = experiment: Anticancer activity against human SK-OV-3 cells assessed as cell doubling measured for 72 hrs by DAPI staining based analysis; type: functional
# OVCAR-8 = experiment: Anticancer activity against human OVCAR-8 cells assessed as cell growth inhibition measured after 72 hrs by DAPI staining based analysis; type: functional
# NCI-H23 = experiment: Anticancer activity against human NCI-H23 cells assessed as cell growth inhibition measured after 72 hrs by DAPI staining based analysis; type: functional
# Hep 3B2 = experiment: Anticancer activity against human Hep3B cells assessed as cell doubling measured for 72 hrs by DAPI staining based analysis; type: functional
# HCT-116 [1] = experiment: Anticancer activity against human HCT-116 cells assessed as cell growth inhibition measured after 72 hrs by DAPI staining based analysis; type: functional
# [2] = Anticancer activity against human NL-SCLC3 cells assessed as cell doubling measured for 72 hrs by DAPI staining based analysis; type: functional
# DBTRG-05MG = experiment: Anticancer activity against human DBTRG-05MG cells assessed as cell doubling measured for 72 hrs by DAPI staining based analysis; type: functional
# CHP-212 [3] = experiment: Anticancer activity against human CHP-212 cells assessed as cell doubling measured for 72 hrs by DAPI staining based analysis; type: functional
# HCC1954 = experiment: Anticancer activity against human HCC1954 cells assessed as cell doubling measured for 72 hrs by DAPI staining based analysis; type: functional
# SNU-449 = experiment: Anticancer activity against human SNU-449 cells assessed as cell growth inhibition measured after 72 hrs by DAPI staining based analysis; type: functional
# SF-268 = experiment: Anticancer activity against human SF-268 cells assessed as cell growth inhibition measured after 72 hrs by DAPI staining based analysis; type: functional
# SAOS-2 = experiment: Anticancer activity against human SAOS-2 cells assessed as cell growth inhibition measured after 72 hrs by DAPI staining based analysis; type: functional
# 786-0 = experiment: Anticancer activity against human 786-0 cells assessed as cell doubling measured for 72 hrs by DAPI staining based analysis; type: functional
# BV-173 = experiment: Anticancer activity against human BV-173 cells assessed as cell growth inhibition measured after 72 hrs by DAPI staining based analysis; type: functional
# How it was run: (§1)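 Cells were seeded, and DNA content at 24 h after seeding (T0) was read by imaging of fixed, DAPI-stained cells. Cells were then exposed to a range of drug concentrations for a further 72 h (T72) and DNA content was read again. T72 values were normalized to T0, and GI50 was taken from curve fits as the concentration giving 50% growth inhibition relative to T0 and Ymax.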
# HuT78 = experiment: Anticancer activity against human HuT78 cells assessed as cell doubling measured for 72 hrs by DAPI staining based analysis; type: functional
# HCT-116 [4] = experiment: Antitumor activity against human HCT-116 cells in xenograft model assessed as difference between median time to endpoint time of treated versus control group at 125 mg/kg; type: functional
# NCI-H526 = experiment: Anticancer activity against human NCI-H526 cells assessed as cell growth inhibition measured after 72 hrs by DAPI staining based analysis; type: functional
# SW1783 = experiment: Anticancer activity against human SW1783 cells assessed as cell doubling measured for 72 hrs by DAPI staining based analysis; type: functional
# SW1990 = experiment: Anticancer activity against human SW1990 cells assessed as cell growth inhibition measured after 72 hrs by DAPI staining based analysis; type: functional
# MC-IXC = experiment: Anticancer activity against human MC-IXC cells assessed as cell growth inhibition measured after 72 hrs by DAPI staining based analysis; type: functional
# NCI-H747 = experiment: Anticancer activity against human NCI-H747 cells assessed as cell doubling measured for 72 hrs by DAPI staining based analysis; type: functional
# HOP-62 = experiment: Anticancer activity against human HOP-62 cells assessed as cell doubling measured for 72 hrs by DAPI staining based analysis; type: functional
# SW872 = experiment: Anticancer activity against human SW872 cells assessed as cell doubling measured for 72 hrs by DAPI staining based analysis; type: functional
# A 172 = experiment: Anticancer activity against human A-172 cells assessed as cell growth inhibition measured after 72 hrs by DAPI staining based analysis; type: functional
# How it was run: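 Cells were seeded and, after 24 h, DNA content was read as T0. Cells were then exposed to varying drug concentrations for a further 72 h (T72). Fixed cells were DAPI-stained and DNA content measured by automated imaging. T72 values were normalized to T0. GI50 is the concentration giving 50% growth inhibition between T0 and Ymax, obtained by curve fitting.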
# SW684 = experiment: Anticancer activity against human SW684 cells assessed as cell growth inhibition measured after 72 hrs by DAPI staining based analysis; type: functional
# T-24 = experiment: Anticancer activity against human T24 cells assessed as cell growth inhibition measured after 72 hrs by DAPI staining based analysis; type: functional
# CHP-212 [5] = experiment: Anticancer activity against human CHP-212 cells assessed as cell growth inhibition measured after 72 hrs by DAPI staining based analysis; type: functional; how it was run: as §1
# CAL-62 = experiment: Anticancer activity against human CAL-62 cells assessed as cell doubling measured for 72 hrs by DAPI staining based analysis; type: functional
# SK-N-FI = experiment: Anticancer activity against human SK-N-FI cells assessed as cell growth inhibition measured after 72 hrs by DAPI staining based analysis; type: functional
# NCI-H630 = experiment: Anticancer activity against human NCI-H630 cells assessed as cell doubling measured for 72 hrs by DAPI staining based analysis; type: functional
# CWR22R = experiment: Anticancer activity against human 22Rv1 cells assessed as cell doubling measured for 72 hrs by DAPI staining based analysis; type: functional
# CHL-1 = experiment: Anticancer activity against human CHL-1 cells assessed as cell growth inhibition measured after 72 hrs by DAPI staining based analysis; type: functional; how it was run: as §1
# A204 = experiment: Anticancer activity against human A204 cells assessed as cell doubling measured for 72 hrs by DAPI staining based analysis; type: functional
# T84 = experiment: Anticancer activity against human T84 cells assessed as cell growth inhibition measured after 72 hrs by DAPI staining based analysis; type: functional
# HMCB cell line = experiment: Anticancer activity against human HMCB cells assessed as cell doubling measured for 72 hrs by DAPI staining based analysis; type: functional
# BeWo = experiment: Anticancer activity against human BeWo cells assessed as cell growth inhibition measured after 72 hrs by DAPI staining based analysis; type: functional; how it was run: as §1
# HCT-116 [6] = experiment: Antitumor activity against human HCT-116 cells in xenograft model assessed as difference between median time to endpoint time of treated versus control group at 62.5 mg/kg; type: functional
# MV4-11 = experiment: Anticancer activity against human MV4-11 cells assessed as cell growth inhibition measured after 72 hrs by DAPI staining based analysis; type: functional
# HCC70 = experiment: Anticancer activity against human HCC70 cells assessed as cell growth inhibition measured after 72 hrs by DAPI staining based analysis; type: functional
# [7] = Anticancer activity against human RDES cells assessed as cell doubling measured for 72 hrs by DAPI staining based analysis; type: functional, RD-ES
smiles,measurement,setting,value
CC(C)Oc1ccc(C(=O)N[C@H](CNC(=O)CN(C)C)Cc2ccc(-c3cn4cccc([C@H](C)O)c4n3)cc2)cc1Cl [GSK-923295A],GI50,D283 Med,28 nM
same,Activity,SK-OV-3,1.72
same,GI50,OVCAR-8,50 nM
same,GI50,NCI-H23,27 nM
same,Activity,Hep 3B2,2.37
same,GI50,HCT-116 [1],31 nM
same,Activity,[2],2.68
same,Activity,DBTRG-05MG,1.33
same,Activity,CHP-212 [3],1.39
same,Activity,HCC1954,2.04
same,GI50,SNU-449,236 nM
same,GI50,SF-268,26 nM
same,GI50,SAOS-2,41 nM
same,Activity,786-0,2.59
same,GI50,BV-173,56 nM
same,Activity,HuT78,2.89
same,Time,HCT-116 [4],10.4 days
same,GI50,NCI-H526,88 nM
same,Activity,SW1783,1.47
same,GI50,SW1990,127 nM
same,GI50,MC-IXC,27 nM
same,Activity,NCI-H747,2.19
same,Activity,HOP-62,1.82
same,Activity,SW872,2.43
same,GI50,A 172,27 nM
same,GI50,SW684,5.02 µM
same,GI50,T-24,45 nM
same,GI50,CHP-212 [5],34 nM
same,Activity,CAL-62,3.31
same,GI50,SK-N-FI,120 nM
same,Activity,NCI-H630,2.04
same,Activity,CWR22R,2.46
same,GI50,CHL-1,24 nM
same,Activity,A204,1.46
same,GI50,T84,75 nM
same,Activity,HMCB cell line,2.92
same,GI50,BeWo,26 nM
same,Time,HCT-116 [6],-2.8 days
same,GI50,MV4-11,29 nM
same,GI50,HCC70,24 nM
same,Activity,[7],1.32

# Source: ChEMBL document CHEMBL5705890, “Antitumor activity of an allosteric inhibitor of centromere-associated protein-E” (Proc Natl Acad Sci U S A, 2010)
